This is a sample that favours compounds with a hit; in the whole collection about 4% have one here.
hiPSC survival = enhancers of human iPSC single-cell survival | hiPSC single-cell survival, ATPlite luminescence; 100% = ROCK inhibitor wells, 0% = DMSO | survival enhancement, % at 20 µM | actives 0.044% (n = 360,000) | AID 602274; in the data active = survival enhancement above about 18%;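 note: cells exposed to compounds for 16 hours before the ATP read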
NR3A LBD binder = modulates the human NR3A ligand-binding domain. NR3A LBD differential scanning fluorimetry, Tm shift; 0% = protein alone, 100% = glycine-bound protein. Tm shift relative to glycine control, % at 25 µM. actives 2.5% (n = 340,000);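 active = melting temperature shift of at least 10% of the positive control shift, at one fixed dose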
Arr AP2 block = inhibitors of human beta-arrestin and AP2 interaction; FITC-arrestin peptide / GST-AP2 beads, flow cytometry; AP2 beta2 appendage carries R879A mutation; inhibition, % at 10 µM; actives 0.31% (n = 340,000);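 active = inhibition above a set limit, near 3 SD of compounds lacking own fluorescence, cut at about 54% in these data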;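 note: plate controls were DMSO wells for no effect and 5 µM unlabelled arrestin peptide for full effect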
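Material – GST-tagged AP2 beta2-adaptin appendage (R879A) on 4 µm glutathione beads · Probe or stimulus – fluorescein-tagged arrestin peptide at 50 nM final · Timing – 12 min plus 1 h, RT · Detection – bead flow cytometry, FITC channel · Read-out basis – inhibition as reduced fluorescein signal on beads, percent · Medium – PBS plus Tween 20 (0.05%) and BSA (0.1%)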
SENP1 FRET inh = SENP1 (human) catalytic domain inhibition | actives 0.21% (n = 360,000) | inhibition, % at 10 µM | recombinant SENP1 catalytic domain, CyPet-SUMO1-YPet FRET cleavage | Q9P0U3;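 active = inhibition at least 30% at 10 µM, raw YFP signal under a set limit, fluorescence ratio 0.5 to 1.5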;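 note: 0% = enzyme with DMSO and 100% = no enzyme wells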
Target sequence (Q9P0U3 419-644 limits assumed): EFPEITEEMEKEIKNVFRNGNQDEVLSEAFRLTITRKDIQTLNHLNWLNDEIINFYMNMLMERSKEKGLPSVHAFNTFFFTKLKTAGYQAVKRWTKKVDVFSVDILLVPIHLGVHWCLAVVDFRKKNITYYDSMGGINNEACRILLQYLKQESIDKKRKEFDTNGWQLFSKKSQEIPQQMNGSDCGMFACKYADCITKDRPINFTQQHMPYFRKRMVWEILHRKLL
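material = recombinant human SENP1 catalytic domain, His6-tagged | quantity = 20 pM enzyme | reagent = 25 nM SUMO1 FRET substrate | compound dosing = 10 µM single point, 0.5% DMSO | timing = 50 min enzyme reaction, room temperature, light-protected | detection = FRET, CFP and YFP emission | control set = no-enzyme low, enzyme-DMSO high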
FAS TE block = inhibitors of human fatty acid synthase thioesterase domain. AID 602261. inhibition, % at 15 µM. actives 0.67% (n = 360,000). recombinant FAS-TE, OMFH fluorogenic substrate, fluorescence endpoint. P49327;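 active = compounds whose normalised, plate-corrected inhibition of enzyme fluorescence in the single-dose primary screen is 50% or more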;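 note: 0% = DMSO with enzyme and 100% = substrate without enzyme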
Cardio protect = modulators protecting cardiomyocytes from myocardial damage; AID 588492; actives 0.63% (n = 360,000); H9c2 cardiomyocytes, H2O2 injury protection, ATPLite, 2 h; protection from H2O2 cell death, % at 20 µM;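 active = compounds giving at least 50% protection of heart cells from peroxide-induced death in the single-dose screen, raw or plate-pattern-corrected value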;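 note: 0% = DMSO wells with peroxide and 100% = DMSO wells without peroxide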
Active calls of the source: *; / = no result shown; ! = not confirmed by another sample.

SMILES	hiPSC survival	NR3A LBD binder	Arr AP2 block	SENP1 FRET inh	FAS TE block	Cardio protect
COc1ccc(NC(=O)CSc2cc(C)nc3c(-c4ccccc4)cnn23)cc1	2	64*	19	-8	0	-2
O=S1(=O)CC(N2CCC(c3ccccc3)CC2)CN1Cc1ccc(F)cc1 (stereo not drawn)	-2	/	/	1	29	0
Cc1cc(C)nc(NS(=O)(=O)c2ccc(NC(=O)c3cc(-c4ccccc4)nc4ccccc34)cc2)n1	4	19*	-6	-2	10	-2
O=C(Nc1nc2ccccc2n1Cc1ccccc1)c1ccco1	-3	-4	-5	-1	9	58*
CCCCCCCCCCCCCCCC[n+]1cccc(C(=O)N(CC)CC)c1	-1	-14	-5	1	-58	-25
COc1ccccc1NS(=O)(=O)c1ccc2oc(SCC(=O)N3CCNC3=O)nc2c1	0	2	21	1	1	54*
CC1=Nc2ccccc2/C1=C/c1sc(=O)n(CC(=O)N2CCCC2)c1O	1	-1	18	-57	2	1
CC1(C(=O)NS(=O)(=O)c2ccc(F)cc2F)CCN1C(=O)CC(c1ccccc1)c1ccccc1 (stereo not drawn)	1	/	/	2	-6	0
COc1ccc(CCNC2=CC(=O)CCC2)cc1OC	0	/	/	-3	2	0
Cc1ccc(Cl)cc1-c1cc(C(=O)NCC2CCCCC2)[nH]n1	2	/	/	1	10	-11
CCCC(C)C(=O)Nc1cc([N+](=O)[O-])ccc1F (stereo not drawn)	-1	0	22	3	31	-4
CN(C(=O)COC(=O)Cc1c[nH]c2ccccc12)c1c(N)n(Cc2ccccc2)c(=O)[nH]c1=O	0	1	-3	-4	-6	10
CCCc1c(C)nn(C(=O)/C(C#N)=N/Nc2ccccc2[N+](=O)[O-])c1C	-2	15*	1	2	0	-7
COc1cc(-c2cc(-c3ccc(O)cc3)nc(N)c2C#N)ccc1O	1	-23	35	-8	0	50*
Nc1ccc(C(=O)OCc2nc3c(ccc4ccccc43)[nH]2)cc1	0	27*	28	-2	7	-9
OCc1cn(-c2ccccc2)nc1-c1ccc(Br)cc1	1	34*	2	-1	23	6
Oc1c(C=NCc2ccncc2)sc2ccccc12	/	1	/	/	/	/
C[C@H]1CN([C@@H](C)CO)C(=O)c2cccc(NC(=O)Nc3ccc(C(F)(F)F)cc3)c2O[C@H]1CN(C)C	-2	-5	-4	1	-5	16
CC(C)(C)OC(=O)C[C@H]1C/C=C\C[C@@H](CC(=O)N[C@@H](CO)Cc2ccccc2)C(=O)NC[C@@H](c2ccccc2)OC1=O	-1	3	-8	2	-32	18
O=C(NCC1CCCCC1)c1ccc2sc([C@H]3C[C@H](O)[C@@H](CO)O3)nc2c1	-1	/	/	-2	-10	-1
O=C(O)CCSc1nc2ccc(Br)cc2[nH]1	-2	13*	2	3	-2	1
COc1ccc(-c2oc3c(c2C(=O)OCCO)C(OCCCO)CCC3)cc1 (stereo not drawn)	0	/	/	0	-8	/
Nc1nn(-c2ccccc2)c(N)c1N=Nc1ccccc1	-4	-8	7	3	3	0
CCOCCN1CCN(c2c(CC)c(C)nc3cc(-c4cc(OC)cc(OC)c4)nn23)CC1	-2	2	-16	0	6	73*
CCn1cc(/C=N\NC(=O)c2ccc3c(c2)c(C)c(C)n3Cc2ccccc2)c(C)n1	-2	19*	27	1	8	13
SMILES	hiPSC survival	NR3A LBD binder	Arr AP2 block	SENP1 FRET inh	FAS TE block	Cardio protect
Cc1ccc(NC(=O)CCN2C(=O)C3C4CCC(C4)C3C2=O)cc1Cl (stereo not drawn)	2	18*	-1	1	-1	0
CCOc1ccc(/C=N/Nc2cc(N3CCOCC3)nc(C)n2)c(O)c1	0	7	38	-1	21	78*
COc1ccc(N2CCN(S(=O)(=O)c3ccc(C(=O)NCc4ccco4)cc3)CC2)cc1	1	28*	0	0	0	0
COc1ccc2cc3c(N)nn(C(=O)c4ccccc4[N+](=O)[O-])c3nc2c1	-3	-5	2	-14	9	20
Cc1ccnn1CCC(=O)N1CCCC(Nc2ccc(C(C)C)cc2)C1 (stereo not drawn)	-1	/	/	4	-6	-6
CC1CNCCN1S(=O)(=O)c1cccc2cnccc12 (stereo not drawn)	20*!	0	7	0	5	-27
C=C(C)C(O)CC/C(C)=C/Cc1c(O)ccc(C(=O)/C=C/c2ccc(O)cc2)c1O (stereo not drawn)	-1	15*	13	8	8	-6
Oc1ccc(-c2onc(C(F)(F)F)c2-c2cscn2)c(O)c1	20*	-6	0	-2	-2	-2
CC(=O)Nc1cccc(/C(C)=N/Nc2nc3ccccc3s2)c1	0	31*	-6	4	9	11
CCNC(=O)C1(C)CCN(C(=O)c2c(-c3ccccc3)noc2C)C1 (stereo not drawn)	2	/	/	4	-7	6
Cc1cccc2c1CC(C)(C)N=C2C1=C(O)CCCC1=O	-1	14*	-3	-4	-2	46
CCCSc1nc2sc3c(c2c(=O)[nH]1)CCN(Cc1ccccc1)C3	0	-4	-7	-19	-38	10
O=C(Nc1nc(-c2ccccc2)cs1)c1ccco1	0	-21	-6	-2	7	-3
CCCCCCCCCCCCCCCC[n+]1ccc(/C=N/O)cc1	-2	25*	0	0	-156	-20
O=C1/C(=C\c2ccc(O)c(O)c2)C(c2ccccc2)=NN1c1ccccc1	-1	12*	8	5	-1	8
O=C(CN1c2cccc3cccc(c23)S1(=O)=O)NCc1ccccc1Cl	-4	/	/	3	11	-8
O=C(Cc1ccc(Cl)cc1)Nc1ccc(-c2nnc(-c3ccco3)o2)cc1	1	13*	-7	0	-2	-5
C[C@@H]1CCCN1[C@H]1CS(=O)(=O)N[C@@H]1COCc1ccccc1	-1	/	/	-16	-6	3
O=C1CCCN1C1CCN(Cc2ccccc2)S(=O)(=O)N1 (stereo not drawn)	1	/	/	1	-10	/
Clc1ccc(/C=N\Nc2ccccc2)cc1	0	10*	27	-2	20	-9
COc1ccc(N2C(=O)c3ccccc3NC(=O)C2C(=O)Nc2ccc(N3CCOCC3)cc2)cc1 (stereo not drawn)	/	/	/	-10	/	/

Assay outcomes from PubChem.
